# ChEMBL document CHEMBL1833971, “Towards rational design of cannabinoid receptor 1 (CB1) antagonists for peripheral selectivity” (Bioorg Med Chem Lett, 2011)
# Columns and labels:
# Cannabinoid receptor 1 [1] = molecular target: T1, Cannabinoid receptor 1 (Homo sapiens, UniProt P21554); assay: Antagonist activity at human CB1 receptor transfected in CHO-K1 cells co-expressing G-alpha-q16 protein assessed as inhibition of G-alpha-q16 protein-mediated intracellular calcium mobilization; format: functional, cell-based
# T1 sequence (P21554 whole entry): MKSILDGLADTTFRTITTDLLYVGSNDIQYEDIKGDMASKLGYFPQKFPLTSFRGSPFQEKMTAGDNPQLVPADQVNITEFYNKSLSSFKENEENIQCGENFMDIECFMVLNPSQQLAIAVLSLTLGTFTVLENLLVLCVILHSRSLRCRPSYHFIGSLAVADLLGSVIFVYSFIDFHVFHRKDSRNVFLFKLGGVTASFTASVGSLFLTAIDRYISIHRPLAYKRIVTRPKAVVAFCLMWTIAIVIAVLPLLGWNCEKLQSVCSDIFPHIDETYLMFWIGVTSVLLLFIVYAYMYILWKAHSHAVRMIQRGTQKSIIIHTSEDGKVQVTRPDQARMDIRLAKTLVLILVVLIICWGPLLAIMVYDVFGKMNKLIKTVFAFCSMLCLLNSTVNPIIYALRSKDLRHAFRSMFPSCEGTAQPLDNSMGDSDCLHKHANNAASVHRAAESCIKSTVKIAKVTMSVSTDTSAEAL
# Cannabinoid receptor 1 [2] = molecular target: T1, Cannabinoid receptor 1; assay: Displacement of [3H]-SR141716A from human CB1 receptor expressed in CHO-K1 cells after 1 hr by liquid scintillation counting; format: cell-based
# Cannabinoid receptor 1 [3] = molecular target: T1, Cannabinoid receptor 1; assay: Displacement of [3H]-CP55940 from human CB1 receptor expressed in CHO-K1 cells after 1 hr by liquid scintillation spectrometry; format: cell-based
# Homo sapiens = organism: Homo sapiens; assay: Selectivity ratio of Ki for human CB2 receptor to Ki for human CB1 receptor
# In short: (§1)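 Membranes from CHO-K1 cells over-expressing CB1 or CB2 used for [3H]CP55940 displacement, giving Ki at each receptor. Selectivity taken as the comparison of the CB2 and CB1 Ki values.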
# Cannabinoid receptor 2 = Cannabinoid receptor 2 (Homo sapiens, UniProt P34972); assay: Displacement of [3H]-CP55940 from human CB2 receptor expressed in CHO-K1 cells after 1 hr by liquid scintillation spectrometry; format: cell-based; in short: as §1
# Sequence of Cannabinoid receptor 2 (P34972 whole entry): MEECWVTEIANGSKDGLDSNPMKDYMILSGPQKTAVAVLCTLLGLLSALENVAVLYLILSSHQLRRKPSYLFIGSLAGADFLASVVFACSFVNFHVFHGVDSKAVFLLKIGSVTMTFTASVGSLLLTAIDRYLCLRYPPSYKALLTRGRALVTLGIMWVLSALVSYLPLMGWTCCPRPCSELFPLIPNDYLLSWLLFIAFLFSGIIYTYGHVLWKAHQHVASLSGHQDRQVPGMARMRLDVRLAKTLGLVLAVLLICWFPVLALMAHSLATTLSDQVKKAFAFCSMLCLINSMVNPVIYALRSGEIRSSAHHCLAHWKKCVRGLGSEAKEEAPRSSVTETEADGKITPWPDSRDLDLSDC
# MDCK = assay: Permeability from apical to basolateral side of MDR1 transfected MDCK cells at 3.16 uM after 1 hr by LC/MS analysis; format: ADME, cell-based, Canis lupus familiaris; conditions: dog
# In short: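 MDCK-mdr1 cells grown on filters for 4 days to confluence. Compound added apically at 3.16 μM, incubated 1 hr at 37°C. Apical-to-basal transport quantified by mass spectrometry in MRM mode, tuned per compound by infusion.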
SMILES,Ke (Cannabinoid receptor 1 [1]) [µM],Ki (Cannabinoid receptor 1 [2]) [nM],Ki (Cannabinoid receptor 1 [3]) [nM],Ratio Ki (Homo sapiens),Ki (Cannabinoid receptor 2) [nM],permeability (MDCK) [%]
Cc1c(C(=O)Nc2ccncc2)nn(-c2ccc(Cl)cc2Cl)c1-c1ccc(Cl)cc1,,13,56,31,1740,
Cc1c(C(=O)Nc2cc[n+]([O-])cc2)nn(-c2ccc(Cl)cc2Cl)c1-c1ccc(Cl)cc1,1.39,61,294,15,4520,
Cc1c(C(=O)NCC2CCC(CNS(C)(=O)=O)CC2)nn(-c2ccc(Cl)cc2Cl)c1-c1ccc(Cl)cc1 (mixture of isomers),,11,55,,900,
Cc1c(C(=O)NCC2CCC(CNS(N)(=O)=O)CC2)nn(-c2ccc(Cl)cc2Cl)c1-c1ccc(Cl)cc1 (mixture of isomers),,,,,2310,
Cc1c(C(=O)Nc2ccc(C)[n+](C)c2)nn(-c2ccc(Cl)cc2Cl)c1-c1ccc(Cl)cc1,,786,1700,1.3,2270,
Cc1c(C(=O)NCCCN(C)CCCNS(C)(=O)=O)nn(-c2ccc(Cl)cc2Cl)c1-c1ccc(Cl)cc1,5.34,,,,,
Cc1c(C(=O)NCCCCCCCNS(C)(=O)=O)nn(-c2ccc(Cl)cc2Cl)c1-c1ccc(Cl)cc1,,,,,780,
Cc1ccc(NC(=O)c2nn(-c3ccc(Cl)cc3Cl)c(-c3ccc(Cl)cc3)c2C)cn1,,26,102,39,4010,
Cc1c(C(=O)NC[C@H]2CC[C@@H](CNS(C)(=O)=O)CC2)nn(-c2ccc(Cl)cc2Cl)c1-c1ccc(Cl)cc1,,8,36,,960,< 1

# Continued, in another order:
Ke (Cannabinoid receptor 1 [1]) [µM],Ki (Cannabinoid receptor 1 [2]) [nM],Ki (Cannabinoid receptor 1 [3]) [nM],Ratio Ki (Homo sapiens),Ki (Cannabinoid receptor 2) [nM],SMILES,permeability (MDCK) [%]
2.83,,,,,Cc1c(C(=O)NCc2cccc(CNS(C)(=O)=O)c2)nn(-c2ccc(Cl)cc2Cl)c1-c1ccc(Cl)cc1,
2.93,,,,,Cc1c(C(=O)NCc2ccc(CNS(C)(=O)=O)cc2)nn(-c2ccc(Cl)cc2Cl)c1-c1ccc(Cl)cc1,
4.2,,,,,Cc1c(C(=O)NCc2cccc(CNS(N)(=O)=O)c2)nn(-c2ccc(Cl)cc2Cl)c1-c1ccc(Cl)cc1,
0.304,20,49,21,1010,Cc1c(C(=O)NCCCCCCCNS(N)(=O)=O)nn(-c2ccc(Cl)cc2Cl)c1-c1ccc(Cl)cc1,
0.376,,,,,Cc1c(C(=O)NCc2ccc(CNS(N)(=O)=O)cc2)nn(-c2ccc(Cl)cc2Cl)c1-c1ccc(Cl)cc1,
,,,,1790,Cc1c(C(=O)NC[C@H]2CC[C@@H](CNS(N)(=O)=O)CC2)nn(-c2ccc(Cl)cc2Cl)c1-c1ccc(Cl)cc1,< 1
